Where a name gives a salt, the structure may show the parent alone. Read-outs that look alike come from different tables or passages of the source. Some results are limits rather than exact numbers.

Results on 9 compounds are retold here after article PMC3787694 (Biochimica et biophysica acta, 2010).

The target of experiment [1] is human fetal muscle AChR (α1β1γδ) in TE671 cells (Homo sapiens, UniProt P02708+P07510+P11230+Q07001). The format is cell-based.
For the next experiment, the system named is α4β2 AChR. The conditions noted are these: read-out: inhibitory potency; cited from earlier work.
In experiment [2] the target is Torpedo AChR ion channel ([3H]18-MC site) (Tetronarce californica, UniProt P02710+P02712+P02714+P02718). The format is binding. The following applies: for Ki / nH / ΔG: [3H]18-MC; for ΔG: 298K.
The subject of the next experiment is α3β4 AChR. The following applies: cited from earlier work.
In experiment [3] the target is T1, Torpedo AChR (Tetronarce californica, UniProt P02710+P02712+P02714+P02718). Nature of the experiment: biochemical. The format is binding. The following applies: for apparent nH: [3H]cytisine binding enhancement; for fractional occupancy (θ): calculated with Eq. (2).
Experiment [4] addresses Torpedo AChR ion channel ([3H]TCP site) (Tetronarce californica, UniProt P02710+P02712+P02714+P02718). Nature of the experiment: [3H]TCP competition binding to Torpedo AChRs in different conformational states. The following applies: for Ki / nH / ΔG: [3H]TCP; for ΔG: 298K.
The target of experiment [5] is T1, Torpedo AChR. Nature of the experiment: Equilibrium binding of [3H]18-MC to Torpedo AChR native membranes. In a few lines: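 [3H]18-MC plus unlabelled ligand was added at 0.07–1.2 μM for 2 h at RT, then filtered. Nonspecific binding was measured with 100 μM unlabelled ligand. Kd was taken from the Rosenthal-Scatchard slope and sites/AChR from its x-intercept.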

Experiment [6] deals with Torpedo AChR ion channel ([3H]ibogaine site) (Tetronarce californica, UniProt P02710+P02712+P02714+P02718). Description: [3H]ibogaine competition binding to Torpedo AChRs.
For experiment [7], the target named is T2, Torpedo AChR (immobilized) (Tetronarce californica, UniProt P02710+P02712+P02714+P02718). Description: Thermodynamic parameters by non-linear chromatography. The format is binding. The conditions noted are these: for Ea (drug dissociation): Arrhenius plot; for ΔG^20: Eq. (8), 293K; for ΔH^+: Eq. (10); for ΔH°: van't Hoff 10-25 °C.
Experiment [8] addresses T2, Torpedo AChR (immobilized). Description: Binding kinetics by non-linear chromatography on CMAC-Torpedo AChR column. The conditions noted are these: for Kd: Ka; for koff: 20 °C; for ΔG^20: Eq. (4); for kon: kon=koff·Ka.
Experiment [9] concerns the target Torpedo AChR. The conditions noted are these: cited from earlier work.
In another experiment the target is AChR. The following applies: cited from earlier work.
The target of experiment [10] is Torpedo AChR. The following applies: cited from earlier work. The source holds these as a separate data set.
Setting [11] is: epibatidine treated column (desensitized state).
Where [12] appears, read: α-BTx treated column (resting state).
Setting [13] is: 5 min pre-incubation IC50 comparison.

Chain of human fetal muscle AChR (α1β1γδ) in TE671 cells (P02708 21-457): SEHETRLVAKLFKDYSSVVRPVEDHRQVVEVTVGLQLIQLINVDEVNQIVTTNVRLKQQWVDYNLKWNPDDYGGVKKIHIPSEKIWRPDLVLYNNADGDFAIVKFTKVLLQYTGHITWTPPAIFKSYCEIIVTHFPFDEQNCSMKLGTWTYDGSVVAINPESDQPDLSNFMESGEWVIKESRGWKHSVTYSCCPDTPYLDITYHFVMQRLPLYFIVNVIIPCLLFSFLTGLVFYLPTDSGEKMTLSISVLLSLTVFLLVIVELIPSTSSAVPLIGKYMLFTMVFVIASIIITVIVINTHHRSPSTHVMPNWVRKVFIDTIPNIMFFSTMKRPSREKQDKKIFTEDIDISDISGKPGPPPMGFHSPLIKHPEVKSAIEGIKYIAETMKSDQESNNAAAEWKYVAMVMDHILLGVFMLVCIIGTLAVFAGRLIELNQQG
Chain of human fetal muscle AChR (α1β1γδ) in TE671 cells (Q07001 22-517): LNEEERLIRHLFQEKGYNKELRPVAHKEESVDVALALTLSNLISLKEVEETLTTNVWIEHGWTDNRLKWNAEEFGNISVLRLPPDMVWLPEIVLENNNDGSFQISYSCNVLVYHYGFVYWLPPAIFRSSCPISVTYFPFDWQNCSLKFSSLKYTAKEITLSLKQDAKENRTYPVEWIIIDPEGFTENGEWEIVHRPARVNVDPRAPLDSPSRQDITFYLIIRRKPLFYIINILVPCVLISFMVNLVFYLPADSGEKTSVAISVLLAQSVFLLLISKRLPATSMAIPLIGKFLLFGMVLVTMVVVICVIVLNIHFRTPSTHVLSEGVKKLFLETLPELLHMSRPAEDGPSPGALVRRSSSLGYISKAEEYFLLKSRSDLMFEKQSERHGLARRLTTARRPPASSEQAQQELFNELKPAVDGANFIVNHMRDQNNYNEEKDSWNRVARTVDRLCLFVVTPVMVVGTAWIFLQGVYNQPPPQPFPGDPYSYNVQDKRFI
Chain of human fetal muscle AChR (α1β1γδ) in TE671 cells (P11230 24-501): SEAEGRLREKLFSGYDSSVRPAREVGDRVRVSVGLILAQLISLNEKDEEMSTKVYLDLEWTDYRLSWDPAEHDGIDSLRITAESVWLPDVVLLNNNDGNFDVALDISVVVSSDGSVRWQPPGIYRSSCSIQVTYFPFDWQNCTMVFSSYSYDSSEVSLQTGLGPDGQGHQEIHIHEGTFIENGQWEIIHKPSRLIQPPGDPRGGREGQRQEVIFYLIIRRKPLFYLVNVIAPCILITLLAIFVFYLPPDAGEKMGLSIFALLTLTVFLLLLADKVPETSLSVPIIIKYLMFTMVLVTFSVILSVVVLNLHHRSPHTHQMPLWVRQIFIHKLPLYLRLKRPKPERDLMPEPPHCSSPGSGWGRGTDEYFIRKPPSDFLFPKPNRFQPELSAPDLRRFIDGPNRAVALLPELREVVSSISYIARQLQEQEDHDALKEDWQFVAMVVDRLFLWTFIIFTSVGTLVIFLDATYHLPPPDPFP
Chain of human fetal muscle AChR (α1β1γδ) in TE671 cells (P07510 23-517): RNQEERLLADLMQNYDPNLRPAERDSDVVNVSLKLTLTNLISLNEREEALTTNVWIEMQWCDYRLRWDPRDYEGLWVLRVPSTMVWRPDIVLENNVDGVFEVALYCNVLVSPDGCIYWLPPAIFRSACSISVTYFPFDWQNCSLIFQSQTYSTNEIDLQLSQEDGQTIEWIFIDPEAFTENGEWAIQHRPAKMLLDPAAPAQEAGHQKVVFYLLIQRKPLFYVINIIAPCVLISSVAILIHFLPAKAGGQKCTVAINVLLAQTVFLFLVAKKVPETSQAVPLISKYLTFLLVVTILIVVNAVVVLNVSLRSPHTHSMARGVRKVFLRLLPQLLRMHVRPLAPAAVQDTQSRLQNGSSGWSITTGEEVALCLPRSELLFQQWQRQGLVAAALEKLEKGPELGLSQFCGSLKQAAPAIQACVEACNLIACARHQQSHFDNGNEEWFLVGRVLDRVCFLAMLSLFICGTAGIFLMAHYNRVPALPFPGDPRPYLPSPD
Chain of Torpedo AChR ion channel ([3H]TCP site) (P02710 25-461): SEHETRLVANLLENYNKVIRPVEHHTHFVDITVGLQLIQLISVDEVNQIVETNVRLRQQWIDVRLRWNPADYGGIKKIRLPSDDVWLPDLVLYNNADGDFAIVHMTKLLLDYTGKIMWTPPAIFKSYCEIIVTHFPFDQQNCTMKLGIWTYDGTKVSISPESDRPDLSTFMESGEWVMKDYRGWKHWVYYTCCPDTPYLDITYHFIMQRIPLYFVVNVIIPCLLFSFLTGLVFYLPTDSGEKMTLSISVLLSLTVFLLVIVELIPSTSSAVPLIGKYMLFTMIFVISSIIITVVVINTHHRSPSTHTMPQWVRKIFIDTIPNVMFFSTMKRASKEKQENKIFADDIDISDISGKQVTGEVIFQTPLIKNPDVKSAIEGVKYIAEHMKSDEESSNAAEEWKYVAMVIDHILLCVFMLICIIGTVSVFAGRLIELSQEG
Chain of Torpedo AChR ion channel ([3H]TCP site) (P02712 25-493): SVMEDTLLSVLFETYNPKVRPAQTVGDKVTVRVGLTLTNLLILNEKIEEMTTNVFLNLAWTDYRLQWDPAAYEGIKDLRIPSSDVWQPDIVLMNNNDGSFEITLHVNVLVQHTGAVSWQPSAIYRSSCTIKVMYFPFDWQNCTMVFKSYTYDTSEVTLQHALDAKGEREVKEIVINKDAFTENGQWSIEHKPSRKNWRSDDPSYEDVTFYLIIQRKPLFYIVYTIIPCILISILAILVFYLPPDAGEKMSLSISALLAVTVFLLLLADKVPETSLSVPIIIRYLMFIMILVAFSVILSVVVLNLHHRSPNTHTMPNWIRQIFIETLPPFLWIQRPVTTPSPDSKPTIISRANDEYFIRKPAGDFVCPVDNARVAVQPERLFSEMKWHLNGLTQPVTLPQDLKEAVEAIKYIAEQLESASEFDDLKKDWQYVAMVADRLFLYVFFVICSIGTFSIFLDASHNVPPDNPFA
Chain of Torpedo AChR ion channel ([3H]TCP site) (P02714 18-506): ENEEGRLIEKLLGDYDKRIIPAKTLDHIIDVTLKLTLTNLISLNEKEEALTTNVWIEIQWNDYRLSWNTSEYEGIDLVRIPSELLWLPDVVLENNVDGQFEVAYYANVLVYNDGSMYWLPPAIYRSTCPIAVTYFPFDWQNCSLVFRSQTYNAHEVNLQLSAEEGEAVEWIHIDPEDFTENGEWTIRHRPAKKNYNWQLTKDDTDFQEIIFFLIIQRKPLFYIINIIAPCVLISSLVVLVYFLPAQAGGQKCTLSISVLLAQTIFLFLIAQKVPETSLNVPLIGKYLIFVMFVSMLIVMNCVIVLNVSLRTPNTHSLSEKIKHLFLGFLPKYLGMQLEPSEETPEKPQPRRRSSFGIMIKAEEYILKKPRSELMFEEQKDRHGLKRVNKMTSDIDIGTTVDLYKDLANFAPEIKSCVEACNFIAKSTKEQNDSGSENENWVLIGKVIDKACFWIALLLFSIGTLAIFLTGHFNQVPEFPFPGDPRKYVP
Chain of Torpedo AChR ion channel ([3H]TCP site) (P02718 22-522): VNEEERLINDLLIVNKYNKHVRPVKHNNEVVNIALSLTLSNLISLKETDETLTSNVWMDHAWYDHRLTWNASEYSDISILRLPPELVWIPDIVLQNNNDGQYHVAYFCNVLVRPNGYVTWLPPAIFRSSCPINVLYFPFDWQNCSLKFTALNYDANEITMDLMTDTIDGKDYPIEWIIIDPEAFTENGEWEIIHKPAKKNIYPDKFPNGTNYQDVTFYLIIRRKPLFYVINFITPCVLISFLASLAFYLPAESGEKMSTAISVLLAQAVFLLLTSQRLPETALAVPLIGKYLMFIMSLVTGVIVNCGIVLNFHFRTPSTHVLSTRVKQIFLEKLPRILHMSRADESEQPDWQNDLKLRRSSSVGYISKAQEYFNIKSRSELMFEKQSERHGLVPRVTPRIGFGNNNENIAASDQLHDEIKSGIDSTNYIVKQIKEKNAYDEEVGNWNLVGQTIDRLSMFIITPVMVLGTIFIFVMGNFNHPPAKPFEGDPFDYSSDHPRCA
Chain of Torpedo AChR ion channel ([3H]ibogaine site) (P02710 25-461): as the sequence (P02710 25-461) above
Chain of Torpedo AChR ion channel ([3H]ibogaine site) (P02712 25-493): as the sequence (P02712 25-493) above
Chain of Torpedo AChR ion channel ([3H]ibogaine site) (P02714 18-506): as the sequence (P02714 18-506) above
Chain of Torpedo AChR ion channel ([3H]ibogaine site) (P02718 22-522): as the sequence (P02718 22-522) above
T1 sequence (P02710 25-461): as the sequence (P02710 25-461) above
T1 sequence (P02712 25-493): as the sequence (P02712 25-493) above
T1 sequence (P02714 18-506): as the sequence (P02714 18-506) above
T1 sequence (P02718 22-522): as the sequence (P02718 22-522) above
Chain of Torpedo AChR ion channel ([3H]18-MC site) (P02710 25-461): as the sequence (P02710 25-461) above
Chain of Torpedo AChR ion channel ([3H]18-MC site) (P02712 25-493): as the sequence (P02712 25-493) above
Chain of Torpedo AChR ion channel ([3H]18-MC site) (P02714 18-506): as the sequence (P02714 18-506) above
Chain of Torpedo AChR ion channel ([3H]18-MC site) (P02718 22-522): as the sequence (P02718 22-522) above
T2 sequence (P02718 22-522): as above
T2 sequence (P02712 25-493): as the sequence (P02712 25-493) above
T2 sequence (P02714 18-506): as the sequence (P02714 18-506) above
T2 sequence (P02710 25-461): as the sequence (P02710 25-461) above

As to `Clc1ccc(C2CC3CCC2N3)cn1` (racemic) [(±)-epibatidine, reference compound], the nH of activation in [1] (agonist activation) was found to be 1.23 ±0.06.
`COCC[C@H]1CC2CN3CCc4c([nH]c5ccccc45)[C@](C(=O)OC)(C2)[C@H]13` [18-MC, 18-methoxycoronaridine]: the IC50 in the experiment with α4β2 AChR is over 20000 nM; with α3β4 AChR it was 750 to 900 nM. Further, the Ki came out at 470 ± 30 nM in experiment [2] (desensitized/CCh-bound state); 1000 ± 100 nM in [2] (resting/α-BTx-bound state); 170 ± 10 nM in [4] (desensitized/CCh-bound state); 1400 ± 100 nM in [4] (resting/α-BTx-bound state); 610 ± 80 nM in experiment [6]. The “fold higher affinity for the desensitized AChR compared to the resting AChR” value in [2] ([3H]18-MC competition) was about 2 fold. Also, the nH in experiment [2] (desensitized/CCh-bound state) was 1.02 ±0.06; in [2] (resting/α-BTx-bound state), 0.70 ± 0.05; in experiment [4] (desensitized/CCh-bound state) it was 1.11 ±0.07; in [4] (resting/α-BTx-bound state) it was 0.89 ± 0.06; in experiment [6] ([3H]ibogaine, desensitized/CCh-bound state), 1.02 ±0.13. Further, the ΔG in [2] (desensitized/CCh-bound state) is -8.63 ± 0.048 kcal/mol; in [2] (resting/α-BTx-bound state), -8.2 ± 0.072 kcal/mol; in experiment [4] (desensitized/CCh-bound state), -9.23 ± 0.024 kcal/mol; in experiment [4] (resting/α-BTx-bound state), -7.98 ± 0.048 kcal/mol; in [6] ([3H]ibogaine, desensitized/CCh-bound state, 298K), -8.48 ± 0.072 kcal/mol. The same compound registered an EC50 on Torpedo AChR [3] of 300 ± 100 nM. The “fold more potent than ibogaine to induce AChR desensitization” value at Torpedo AChR [3] is on record as about 90 fold. Moreover, the “apparent nH” value at Torpedo AChR [3] stood at 0.81±0.20. Besides, the “fold higher affinity in the desensitized AChR than in the resting AChR” value in experiment [4] ([3H]TCP binding site) was about 8 fold. In [4] (both conformational states), the “inhibition of the specific binding of [3H]TCP” value was about 100%. The dissociation constant (Kd) was 230 ± 40 nM on Torpedo AChR [5], 337 nM in experiment [8] (setting [11]) and 885 nM in experiment [8] (setting [12]). In [6] (both conformational states (so in the source)), the “inhibition of the specific binding of [3H]ibogaine” value is recorded as about 100%. In addition, in [7] (desensitized AChR), the “enthalpic contribution relative to the entropic contribution” value was “more than 2 fold”. The “−TΔS°” value in experiment [7] (setting [11]) was -2.68 ± 0.287 kcal/mol; in experiment [7] (setting [12]), -3.7 ± 0.263 kcal/mol. Also, the “Ea (drug dissociation)” value in experiment [7] (setting [11]) stood at 5.35 ± 0.359 kcal/mol; in [7] (setting [12]), 3.92 ± 0.17 kcal/mol. Also, the “ΔG^20” value in experiment [7] (setting [11]) was -8.68 ± 0.335 kcal/mol; in experiment [7] (setting [12]), -8.13 ± 0.335 kcal/mol; in [8] (setting [11]), -8.68 ± 0.024 kcal/mol; in experiment [8] (setting [12]), -8.1 ± 0.024 kcal/mol. The “ΔH^+” value in [7] (setting [11]) was 4.78 ± 0.359 kcal/mol; in [7] (setting [12]) it was 3.32 ± 0.17 kcal/mol. Moreover, the “ΔH°” value in experiment [7] (setting [11]) was -5.98 ± 0.263 kcal/mol; in experiment [7] (setting [12]), -4.42 ± 0.263 kcal/mol. Further, in experiment [1] (4 or 24 h vs 5 min pre-incubation), the “increase of potency by longer pre-incubation periods” value is reported as about 2 fold. In addition, the “fold more potent than PCP” value in experiment [1] (setting [13]) is about 4 fold. For the same compound, the “fold more potent than ibogaine” value in [1] (setting [13]) is about 2 fold. In addition, the entries for the “nH (Hill coefficient)” value in experiment [1] (pre-incubation 5 min), in experiment [1] (pre-incubation 240 min) and in experiment [1] (pre-incubation 1440 min) were 1.56 ±0.15, 1.90 ±0.20 and 1.61 ±0.13, respectively. Further, the “manner of inhibition of hα1β1γδ AChR” value in experiment [1] (pre-treatment with 1, 10 and 100 μM) is “dose dependent and noncompetitive manner”. For the same compound, the off-rate (koff) in experiment [8] (setting [11]) turned out to be 0.077 ± 0.001 s⁻¹; in experiment [8] (setting [12]), 0.109 ± 0.005 s⁻¹. Moreover, the kon in [8] (setting [11]) came out at 228000 ± 3000 M⁻¹ s⁻¹; in [8] (setting [12]), 123000 ± 2000 M⁻¹ s⁻¹.
Take `c1ccc(C2(N3CCCCC3)CCCCC2)cc1` [PCP, phencyclidine]: in experiment [2] (desensitized/CCh-bound state), the inhibition constant Ki worked out at 410 ± 30 nM, the nH is recorded as 0.76 ± 0.03 and the ΔG was -8.7 ± 0.024 kcal/mol. Besides, in experiment [2] (resting/α-BTx-bound state), the Ki is 730 ± 50 nM, the nH is on record as 0.88 ± 0.05 and the ΔG is -8.37 ± 0.048 kcal/mol. Further, the “inhibition of the specific binding of [3H]18-MC” value in experiment [2] (both conformational states) is about 100%. Further, the “nH (Hill coefficient)” value in [1] (pre-incubation 5 min) came out at 2.30 ±0.04.
As to `c1csc(C2(N3CCCCC3)CCCCC2)c1` [[^3H]TCP, [Piperidyl-3,4-^3H(N)]-(N-(1-(2 thienyl)cyclohexyl)-3,4-piperidine)], the Kd was 250 nM at Torpedo AChR [9] (desensitized state) and 830 nM at Torpedo AChR [9] (resting state).
As for `[3H]c1cc([3H])c(=O)n2c1[C@H]1CNC[C@H](C1)C2` [[^3H]cytisine, [^3H]cytisine hydrochloride, reference compound], the “fractional occupancy (θ)” value on Torpedo AChR [3] (bound to the desensitized AChR, 7.7 nM) is listed as about 0.017%; on Torpedo AChR [3] (bound to the resting AChR, nH = 1, 7.7 nM), about 0.005%.
For `O=c1cccc2n1C[C@@H]1CNC[C@H]2C1` [cytisine], the results for the Ki at AChR (desensitized state) and on AChR (resting state) were 450 nM and 1600 nM, respectively.
For “[^3H]18-Methoxycoronaridine [[^3H]18-MC]”, the stoichiometric ratio on Torpedo AChR [5] (desensitized/CCh-bound state) turned out to be 0.86 ± 0.13 binding sites/AChR. At Torpedo AChR [5] (desensitized/CCh-bound state (1 mM CCh), Rosenthal-Scatchard plot), the equilibrium dissociation constant (Kd) was determined as 230 nM.
Turning to [^3H]Ibogaine, the Kd on Torpedo AChR [10] was 5400 nM.
In the case of ibogaine, in experiment [2] (desensitized/CCh-bound state), the nH amounted to 1.11 ±0.07 and the ΔG was -6.86 ± 0.048 kcal/mol. In experiment [2] (resting/α-BTx-bound state), this compound came in with a nH of 1.04 ±0.08 and a ΔG of -6.76 ± 0.048 kcal/mol. For the same compound, the IC50 in the experiment with α3β4 AChR is 220 nM. Besides, the “apparent nH” value at Torpedo AChR [3] came to 0.99±0.22. Further, the “nH (Hill coefficient)” value in [1] (pre-incubation 5 min) was 2.00 ±0.29.

The Ki is a measure of affinity in units of concentration, obtained from inhibition or displacement. Broadly, the EC50 is the concentration needed to bring the measured effect to its halfway point. One may read the Kd as the free concentration of one partner at which half of the binding sites on the other are occupied at equilibrium, for simple one-to-one binding. What is called koff is a measure of how fast the partners let go of each other. By kon is commonly meant the second-order rate constant of association.
